ChEMBL document CHEMBL1770114, “Triamino pyrimidines and pyridines as histamine H(4) receptor modulators” (Bioorg Med Chem Lett, 2011)

Legend:
Histamine H4 receptor [1] = molecular target: T1, Histamine H4 receptor (Homo sapiens, UniProt Q9H3N8); test: Displacement of [3H]histamine from human histamine H4 receptor
Histamine H4 receptor [2] = molecular target: T1, Histamine H4 receptor; test: Agonist activity at human histamine H4 receptor expressed in human SK-N-MC cells assessed as effect on forskolin-induced cAMP accumulation after 6 hrs; format: functional, cell-based
How it was run: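 SK-N-MC cells with CRE-driven β-galactosidase reporter. Compound added to medium for 10 min at room temperature, then forskolin (5 µM final), 6 h at 37 °C. Chlorophenol red β-D-galactopyranoside substrate read at A570. α set against histamine (full agonist) = 1.0.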

Histamine H4 receptor [3] = molecular target: T1, Histamine H4 receptor; test: Antagonist activity at human histamine H4 receptor expressed in human SK-N-MC cells assessed as inhibition of forskolin-stimulated cAMP accumulation after 6 hrs; format: functional, cell-based; details: read-out: pA2 (converted)
How it was run: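 pA2 format on SK-N-MC cells carrying a CRE-controlled β-galactosidase reporter. Cells were preincubated with compound for 10 min, then with histamine agonist for 10 min, then forskolin was added, followed by 6 h at 37 °C. Lysis used phosphate/Mg/Mn buffer at pH 8 with Triton X-100 and β-mercaptoethanol. Chlorophenol red β-D-galactopyranoside turnover was read at 570 nm.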

Histamine H4 receptor [4] = molecular target: T1, Histamine H4 receptor; test: Agonist activity at human histamine H4 receptor expressed in human SK-N-MC cells assessed as effect on forskolin-induced cAMP accumulation after 6 hrs relative to histamine; format: functional, cell-based
How it was run: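 SK-N-MC cells expressing human H4 receptor with a cAMP-responsive-element β-galactosidase reporter. Compound incubated 10 min at room temperature, then forskolin (5 µM final), then 6 h at 37 °C. Cells frozen overnight at -40 °C, lysed in phosphate buffer pH 8, chlorophenolred β-D-galactopyranoside substrate added, absorbance read at 570 nm. α calculated relative to histamine (full agonist) set as 1.0.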

T1 sequence (Q9H3N8 whole entry): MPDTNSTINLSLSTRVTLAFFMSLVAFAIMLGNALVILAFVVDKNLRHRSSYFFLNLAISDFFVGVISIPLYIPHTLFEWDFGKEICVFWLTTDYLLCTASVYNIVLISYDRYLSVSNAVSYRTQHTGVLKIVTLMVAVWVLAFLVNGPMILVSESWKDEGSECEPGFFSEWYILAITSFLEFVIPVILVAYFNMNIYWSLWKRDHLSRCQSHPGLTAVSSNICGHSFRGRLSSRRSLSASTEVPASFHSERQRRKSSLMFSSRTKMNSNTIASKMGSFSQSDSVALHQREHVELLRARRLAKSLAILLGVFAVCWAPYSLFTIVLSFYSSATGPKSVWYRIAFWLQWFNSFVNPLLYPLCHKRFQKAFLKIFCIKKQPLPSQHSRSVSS

| Compound | Ki (Histamine H4 receptor [1]) [nM] | EC50 (Histamine H4 receptor [2]) [nM] | Kb (Histamine H4 receptor [3]) [nM] | Alpha max (Histamine H4 receptor [4]) |
| --- | --- | --- | --- | --- |
| CN[C@@H]1CCN(c2cc(N)nc(N3CCCC3)c2)C1 | 77 | > 10000 | 15.8 |  |
| CN[C@@H]1CCN(c2cc(N)nc(N(C)C(C)C)c2)C1 | 29 |  |  |  |
| CC(C)N(C)c1cc(N2CCN(C)CC2)cc(N)n1 | 189 |  |  |  |
| CC(C)N(C)c1cc(N2CCN(C)CC2)nc(N)n1 | 24 | > 10000 |  |  |
| CN[C@@H]1CCN(c2cc(NCc3ccccc3)nc(N)n2)C1 | 58 |  |  |  |
| CC(C)CNc1cc(N2CCN(C)CC2)cc(N)n1 | 2 | 50 |  | 0.51 |
| Nc1nc(N2CCCC2)cc(N2CC[C@@H](N)C2)n1 | 64 |  |  |  |
| CN1CCN(c2cc(N)nc(N3CCCC3)n2)CC1 | 132 |  |  |  |
| CN[C@@H]1CCN(c2cc(N(C)C(C)C)nc(N)n2)C1 | 51 |  |  |  |
| CN[C@@H]1CCN(c2cc(N)nc(N(C)C(C)C)n2)C1 | 140 |  |  |  |
| CN[C@@H]1CCN(c2cc(N)nc(N3CCCC3)n2)C1 | 127 |  |  |  |
| CN[C@@H]1CCN(c2cc(N)nc(NCC(C)C)n2)C1 | 1 | > 10000 | 1.58 |  |
| CN[C@@H]1CCN(c2cc(N)nc(NCC(C)(C)C)c2)C1 | 0.04 |  |  |  |
| CC(C)N(C)c1nc(N)cc(N2CCN(C)CC2)n1 | 853 |  |  |  |
| CN[C@@H]1CCN(c2cc(N)nc(NCC(C)C)c2)C1 | 0.2 | > 10000 | 1.58 |  |
| CN1CCN(c2cc(N)nc(NCCO)n2)CC1 | 1160 |  |  |  |
| CC(C)CNc1cc(N2CCN(C)CC2)nc(N)n1 | 2 | > 10000 | 1.26 |  |
| CN1CCN(c2cc(N)nc(NC3CCCC3)c2)CC1 | 3 | 11 |  | 0.73 |
| CN1CCN(c2cc(N)nc(NCc3ccccc3)c2)CC1 | 148 |  |  |  |
| CN1CCN(c2cc(N)nc(NCc3ccccc3)n2)CC1 | 1080 |  |  |  |
| CN1CCN(c2cc(NCc3ccccc3)nc(N)n2)CC1 | 20 |  |  |  |
| Nc1nc(N2CCCC2)cc(N2CC3CCCNC3C2)n1 (racemic) | 40 |  |  |  |
| CN1CCN(c2cc(N)nc(N3CCCC3)c2)CC1 | 100 | > 10000 | 20 |  |

| Compound | Ki (Histamine H4 receptor [1]) [nM] | EC50 (Histamine H4 receptor [2]) [nM] | Kb (Histamine H4 receptor [3]) [nM] | Alpha max (Histamine H4 receptor [4]) |
| --- | --- | --- | --- | --- |
| CN[C@@H]1CCN(c2cc(NC(C)C)nc(N)n2)C1 | 3 | > 10000 | 10 |  |
| CC(C)CNc1nc(N)cc(N2CCN(C)CC2)n1 | 15 | 86 |  | 0.71 |
| CN[C@H]1CCN(c2cc(N3CCCC3)nc(N)n2)C1 | 83 |  |  |  |
| CN1CCN(c2cc(N3CCCC3)nc(N)n2)CC1 | 6 | > 10000 | 2 |  |
| CC(C)Nc1cc(N2CCN(C)CC2)cc(N)n1 | 28 | 533 |  | 0.6 |
| CC(C)Nc1nc(N)cc(N2CCN(C)CC2)n1 | 162 |  |  |  |
| CC(C)Nc1cc(N2CCN(C)CC2)nc(N)n1 | 3 | 12 |  | 0.57 |
| Nc1nc(N2CCCC2)cc(N2CCNCC2)n1 | 8 | > 10000 |  |  |
| CN[C@@H]1CCN(c2cc(NCCO)nc(N)n2)C1 | 44 |  |  |  |
| CN1CCN(c2cc(NCCO)nc(N)n2)CC1 | 25 |  |  |  |
| CN[C@@H]1CCN(c2cc(N)nc(NCc3ccccc3)c2)C1 | 50 |  |  |  |
| CN[C@@H]1CCN(c2cc(N)nc(NC(C)C)c2)C1 | 3 | > 10000 | 1.58 |  |
| CN[C@@H]1CCN(c2cc(N)nc(NCCO)n2)C1 | 255 |  |  |  |
| CN[C@@H]1CCN(c2cc(N3CCCC3)nc(N)n2)C1 | 36 | > 10000 | 7.94 |  |
| CN[C@@H]1CCN(c2cc(N)nc(NCc3ccccc3)n2)C1 | 69 |  |  |  |
| CN1CCN(c2cc(N)nc(NCC(C)(C)C)c2)CC1 | 0.3 |  |  |  |
| CN[C@@H]1CCN(c2cc(N)nc(NC3CCCC3)n2)C1 | 6 | > 10000 | 12.6 |  |
| CN[C@@H]1CCN(c2cc(N)nc(NC3CCCC3)c2)C1 | 0.9 | > 10000 |  |  |
| CN[C@@H]1CCN(c2cc(NC3CCCC3)nc(N)n2)C1 | 9 | > 10000 | 0.398 |  |
| CN1CCN(c2cc(N)nc(NC3CCCC3)n2)CC1 | 10 | 16 |  | 0.63 |
| CN1CCN(c2cc(NC3CCCC3)nc(N)n2)CC1 | 1 | 101 |  | 0.46 |
| CN[C@@H]1CCN(c2cc(N)nc(NC(C)C)n2)C1 | 6 | > 10000 | 12.6 |  |
